In ChEMBL document CHEMBL1641579, “Synthesis and biological evaluation of 7-substituted-1-(3-bromophenylamino)isoquinoline-4-carbonitriles as inhibitors of myosin light chain kinase and epidermal growth factor receptor” (Bioorg Med Chem, 2011):

Legend:
[1] = biological target: Mitogen-activated protein kinase kinase kinase 11 (Homo sapiens) (UniProt Q16584); assay: Inhibition of MLK3 assessed as residual activity at 10 uM
In short: (§1)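 Panel screen by radioactive kinase assay at a single inhibitor concentration. Score is the percent activity remaining relative to DMSO controls (100%).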

[2] = biological target: T1, Myosin light chain kinase, smooth muscle (Homo sapiens, UniProt Q15746); assay: Inhibition of MLCK by HTRF assay
[3] = biological target: Insulin-like growth factor 1 receptor (Homo sapiens) (UniProt P08069); assay: Inhibition of IGF1R assessed as residual activity at 10 uM
Insulin-like growth factor 1 receptor (Homo sapiens), sequence (P08069 31-736 limits assumed): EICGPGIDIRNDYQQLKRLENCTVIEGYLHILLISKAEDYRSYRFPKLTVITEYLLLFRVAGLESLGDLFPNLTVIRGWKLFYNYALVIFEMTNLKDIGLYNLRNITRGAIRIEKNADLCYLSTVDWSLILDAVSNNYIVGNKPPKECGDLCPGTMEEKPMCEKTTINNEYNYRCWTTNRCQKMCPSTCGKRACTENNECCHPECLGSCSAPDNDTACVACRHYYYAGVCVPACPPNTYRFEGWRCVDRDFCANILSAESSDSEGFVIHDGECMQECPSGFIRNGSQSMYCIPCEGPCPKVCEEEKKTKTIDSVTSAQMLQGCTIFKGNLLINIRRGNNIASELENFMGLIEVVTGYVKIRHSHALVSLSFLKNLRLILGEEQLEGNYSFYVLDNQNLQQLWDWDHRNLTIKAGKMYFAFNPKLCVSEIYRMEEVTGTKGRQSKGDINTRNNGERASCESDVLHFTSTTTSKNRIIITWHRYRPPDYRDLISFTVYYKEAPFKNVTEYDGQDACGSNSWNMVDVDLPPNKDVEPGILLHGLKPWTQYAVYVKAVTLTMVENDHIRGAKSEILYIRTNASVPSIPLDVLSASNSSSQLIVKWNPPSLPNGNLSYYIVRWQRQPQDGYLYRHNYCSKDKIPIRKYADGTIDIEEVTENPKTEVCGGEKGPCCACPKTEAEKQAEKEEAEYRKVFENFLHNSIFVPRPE
Insulin-like growth factor 1 receptor (Homo sapiens), sequence (P08069 741-1367 limits assumed): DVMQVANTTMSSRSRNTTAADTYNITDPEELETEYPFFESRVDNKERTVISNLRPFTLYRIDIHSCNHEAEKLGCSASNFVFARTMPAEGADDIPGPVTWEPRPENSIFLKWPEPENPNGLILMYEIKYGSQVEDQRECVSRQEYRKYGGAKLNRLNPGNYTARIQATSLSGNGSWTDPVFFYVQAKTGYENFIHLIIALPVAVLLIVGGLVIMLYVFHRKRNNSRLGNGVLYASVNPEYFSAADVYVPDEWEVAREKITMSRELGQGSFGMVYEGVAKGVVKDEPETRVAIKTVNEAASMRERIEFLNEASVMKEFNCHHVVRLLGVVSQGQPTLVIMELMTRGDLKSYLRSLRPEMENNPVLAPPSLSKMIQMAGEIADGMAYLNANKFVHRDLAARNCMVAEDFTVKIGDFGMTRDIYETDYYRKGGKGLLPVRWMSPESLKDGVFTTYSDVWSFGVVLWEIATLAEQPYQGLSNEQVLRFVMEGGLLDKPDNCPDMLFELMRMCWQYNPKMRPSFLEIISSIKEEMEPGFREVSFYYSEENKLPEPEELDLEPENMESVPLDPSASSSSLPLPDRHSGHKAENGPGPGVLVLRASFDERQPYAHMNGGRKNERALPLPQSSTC
In short: (§2)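 Kinase panel screen run as a radioactive activity assay at single compound concentration. Score reported as percent activity remaining relative to DMSO controls (100%).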

[4] = biological target: Tyrosine-protein kinase SYK (Homo sapiens) (UniProt P43405); assay: Inhibition of SYK assessed as residual activity at 10 uM; in short: as §1
[5] = biological target: Serine/threonine-protein kinase pim-1 (Homo sapiens) (UniProt P11309); assay: Inhibition of PIM1 assessed as residual activity at 10 uM; in short: as §1
Serine/threonine-protein kinase pim-1 (Homo sapiens), sequence (P11309 whole entry, looked up): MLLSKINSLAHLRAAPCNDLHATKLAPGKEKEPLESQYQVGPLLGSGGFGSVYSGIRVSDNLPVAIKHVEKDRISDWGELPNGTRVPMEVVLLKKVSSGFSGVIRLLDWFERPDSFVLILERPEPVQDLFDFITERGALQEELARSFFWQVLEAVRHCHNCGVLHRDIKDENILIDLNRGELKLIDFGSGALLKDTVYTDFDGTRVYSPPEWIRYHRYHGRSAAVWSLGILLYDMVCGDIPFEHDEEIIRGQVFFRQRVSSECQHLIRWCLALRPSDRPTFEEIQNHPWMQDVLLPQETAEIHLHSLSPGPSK

[6] = biological target: SRSF protein kinase 1 (Homo sapiens) (UniProt Q96SB4); assay: Inhibition of SRPK1 assessed as residual activity at 10 uM; in short: as §1
[7] = biological target: T2, Serine/threonine-protein kinase D1 (Homo sapiens) (UniProt Q15139); assay: Inhibition of PKDl assessed as residual activity at 10 uM; in short: as §1
T2 sequence (whole entry): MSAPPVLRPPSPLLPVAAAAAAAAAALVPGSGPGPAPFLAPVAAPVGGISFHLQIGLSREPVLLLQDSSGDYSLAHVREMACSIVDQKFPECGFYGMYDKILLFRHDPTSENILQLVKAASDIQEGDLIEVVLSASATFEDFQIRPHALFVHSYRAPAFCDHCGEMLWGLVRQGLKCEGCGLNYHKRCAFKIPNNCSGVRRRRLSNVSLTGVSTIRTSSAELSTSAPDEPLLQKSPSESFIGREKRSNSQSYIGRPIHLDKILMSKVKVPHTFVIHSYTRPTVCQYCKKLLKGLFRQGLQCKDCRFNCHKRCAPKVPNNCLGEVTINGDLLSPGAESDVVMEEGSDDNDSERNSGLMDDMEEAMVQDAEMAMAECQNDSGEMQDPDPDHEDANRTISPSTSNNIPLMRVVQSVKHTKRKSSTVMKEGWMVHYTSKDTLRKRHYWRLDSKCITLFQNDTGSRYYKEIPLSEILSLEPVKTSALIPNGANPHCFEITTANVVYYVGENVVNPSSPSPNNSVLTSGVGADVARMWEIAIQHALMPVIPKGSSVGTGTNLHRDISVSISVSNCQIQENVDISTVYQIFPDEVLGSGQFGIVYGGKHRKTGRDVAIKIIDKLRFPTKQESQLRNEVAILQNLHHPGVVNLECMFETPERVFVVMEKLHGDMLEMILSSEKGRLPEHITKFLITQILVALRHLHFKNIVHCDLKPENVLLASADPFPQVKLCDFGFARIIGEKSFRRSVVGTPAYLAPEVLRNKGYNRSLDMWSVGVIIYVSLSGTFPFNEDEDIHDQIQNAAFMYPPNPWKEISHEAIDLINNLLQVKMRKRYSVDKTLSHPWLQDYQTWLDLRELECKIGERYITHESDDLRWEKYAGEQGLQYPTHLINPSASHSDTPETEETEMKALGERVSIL

[8] = biological target: Serine/threonine-protein kinase PAK 2 (Homo sapiens) (UniProt Q13177); assay: Inhibition of PAK2 assessed as residual activity at 10 uM; in short: as §1
Serine/threonine-protein kinase PAK 2 (Homo sapiens), sequence (Q13177 whole entry): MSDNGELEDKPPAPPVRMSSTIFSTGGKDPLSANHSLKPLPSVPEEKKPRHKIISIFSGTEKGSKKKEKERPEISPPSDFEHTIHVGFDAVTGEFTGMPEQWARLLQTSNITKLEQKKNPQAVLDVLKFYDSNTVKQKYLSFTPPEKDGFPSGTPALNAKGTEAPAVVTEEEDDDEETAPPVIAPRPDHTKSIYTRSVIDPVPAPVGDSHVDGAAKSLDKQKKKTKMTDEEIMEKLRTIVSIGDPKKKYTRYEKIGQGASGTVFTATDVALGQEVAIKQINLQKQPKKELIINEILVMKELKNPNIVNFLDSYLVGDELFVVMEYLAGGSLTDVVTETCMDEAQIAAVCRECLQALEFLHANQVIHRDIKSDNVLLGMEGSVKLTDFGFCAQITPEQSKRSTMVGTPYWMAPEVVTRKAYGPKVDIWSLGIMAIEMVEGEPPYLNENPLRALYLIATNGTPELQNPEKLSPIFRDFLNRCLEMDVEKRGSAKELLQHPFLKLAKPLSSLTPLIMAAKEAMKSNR

[9] = biological target: Ribosomal protein S6 kinase alpha-1 (Homo sapiens) (UniProt Q15418); assay: Inhibition of RSK1 assessed as residual activity at 10 uM; in short: as §1
[10] = biological target: RAC-beta serine/threonine-protein kinase (Homo sapiens) (UniProt P31751); assay: Inhibition of PKBbeta assessed as residual activity at 10 uM; in short: as §1
RAC-beta serine/threonine-protein kinase (Homo sapiens), sequence (P31751 whole entry): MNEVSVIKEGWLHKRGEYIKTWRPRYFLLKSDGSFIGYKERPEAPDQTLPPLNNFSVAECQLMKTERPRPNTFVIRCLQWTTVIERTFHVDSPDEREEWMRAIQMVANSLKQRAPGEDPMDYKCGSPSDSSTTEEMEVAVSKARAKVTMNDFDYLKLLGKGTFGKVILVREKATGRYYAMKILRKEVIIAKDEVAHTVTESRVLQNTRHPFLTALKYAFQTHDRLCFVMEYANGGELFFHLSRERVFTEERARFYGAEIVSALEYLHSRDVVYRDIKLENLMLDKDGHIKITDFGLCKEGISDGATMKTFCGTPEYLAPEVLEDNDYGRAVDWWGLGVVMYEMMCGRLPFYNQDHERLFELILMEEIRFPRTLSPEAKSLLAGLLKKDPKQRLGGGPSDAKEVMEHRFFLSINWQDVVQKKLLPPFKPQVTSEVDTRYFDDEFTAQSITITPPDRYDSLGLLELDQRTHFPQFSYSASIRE

[11] = biological target: Ribosomal protein S6 kinase alpha-5 (Homo sapiens) (UniProt O75582); assay: Inhibition of MSK1 assessed as residual activity at 10 uM; in short: as §1
Ribosomal protein S6 kinase alpha-5 (Homo sapiens), sequence (O75582 whole entry, looked up): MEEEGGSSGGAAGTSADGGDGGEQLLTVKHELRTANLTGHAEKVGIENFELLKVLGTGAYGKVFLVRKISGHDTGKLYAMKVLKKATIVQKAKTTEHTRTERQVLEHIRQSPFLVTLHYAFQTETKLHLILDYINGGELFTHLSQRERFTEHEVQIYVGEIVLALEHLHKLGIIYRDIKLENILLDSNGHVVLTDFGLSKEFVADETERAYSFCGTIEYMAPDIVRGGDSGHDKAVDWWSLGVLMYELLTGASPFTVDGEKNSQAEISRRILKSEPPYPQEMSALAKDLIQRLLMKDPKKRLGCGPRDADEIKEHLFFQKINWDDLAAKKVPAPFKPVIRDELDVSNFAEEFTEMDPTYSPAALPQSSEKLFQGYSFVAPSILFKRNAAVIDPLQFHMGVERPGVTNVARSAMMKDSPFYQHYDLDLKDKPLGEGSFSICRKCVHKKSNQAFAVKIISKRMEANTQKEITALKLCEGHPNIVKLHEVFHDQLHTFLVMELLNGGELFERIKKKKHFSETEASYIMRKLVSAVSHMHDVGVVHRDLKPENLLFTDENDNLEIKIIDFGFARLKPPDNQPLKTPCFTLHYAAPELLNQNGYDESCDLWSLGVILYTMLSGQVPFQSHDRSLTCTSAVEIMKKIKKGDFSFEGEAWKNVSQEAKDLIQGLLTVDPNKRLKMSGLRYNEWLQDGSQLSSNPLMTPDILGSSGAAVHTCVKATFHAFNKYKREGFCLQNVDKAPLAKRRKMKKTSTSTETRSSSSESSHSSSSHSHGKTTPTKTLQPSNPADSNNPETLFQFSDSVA

[12] = biological target: T3, NUAK family SNF1-like kinase 1 (Homo sapiens) (UniProt O60285); assay: Inhibition of NUAK1 assessed as residual activity at 10 uM; in short: as §1
T3 sequence (whole entry): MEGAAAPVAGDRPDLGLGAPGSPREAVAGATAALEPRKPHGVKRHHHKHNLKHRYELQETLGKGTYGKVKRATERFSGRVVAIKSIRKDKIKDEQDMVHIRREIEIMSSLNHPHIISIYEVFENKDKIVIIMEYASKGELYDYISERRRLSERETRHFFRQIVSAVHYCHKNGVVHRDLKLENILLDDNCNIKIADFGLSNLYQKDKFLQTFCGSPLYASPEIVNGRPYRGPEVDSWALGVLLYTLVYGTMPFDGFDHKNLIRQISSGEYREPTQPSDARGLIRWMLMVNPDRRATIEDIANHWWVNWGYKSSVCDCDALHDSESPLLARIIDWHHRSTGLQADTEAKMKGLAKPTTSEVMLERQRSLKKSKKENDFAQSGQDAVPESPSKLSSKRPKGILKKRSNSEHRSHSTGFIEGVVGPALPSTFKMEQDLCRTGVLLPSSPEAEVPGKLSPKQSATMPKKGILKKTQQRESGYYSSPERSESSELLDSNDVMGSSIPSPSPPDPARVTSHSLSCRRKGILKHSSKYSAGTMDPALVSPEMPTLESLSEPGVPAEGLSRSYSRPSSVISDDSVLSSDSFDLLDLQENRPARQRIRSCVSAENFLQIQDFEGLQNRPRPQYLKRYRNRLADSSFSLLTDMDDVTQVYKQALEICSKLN

[13] = biological target: Homeodomain-interacting protein kinase 2 (Homo sapiens) (UniProt Q9H2X6); assay: Inhibition of HIPK2 assessed as residual activity at 10 uM; in short: as §2
[14] = biological target: Mitogen-activated protein kinase 3 (Homo sapiens) (UniProt P27361); assay: Inhibition of ERK1 assessed as residual activity at 10 uM; in short: as §2
[15] = biological target: Serine/threonine-protein kinase PAK 4 (Homo sapiens) (UniProt O96013); assay: Inhibition of PAK4 assessed as residual activity at 10 uM; in short: as §1
[16] = biological target: Homeodomain-interacting protein kinase 1 (Homo sapiens) (UniProt Q86Z02); assay: Inhibition of HIPK1 assessed as residual activity at 10 uM; in short: as §2
[17] = biological target: Serine/threonine-protein kinase N2 (Homo sapiens) (UniProt Q16513); assay: Inhibition of PRK2 assessed as residual activity at 10 uM; in short: as §1
[18] = biological target: Insulin receptor-related protein (Homo sapiens) (UniProt P14616); assay: Inhibition of IRR assessed as residual activity at 10 uM; in short: as §2
Insulin receptor-related protein (Homo sapiens), sequence (P14616 whole entry): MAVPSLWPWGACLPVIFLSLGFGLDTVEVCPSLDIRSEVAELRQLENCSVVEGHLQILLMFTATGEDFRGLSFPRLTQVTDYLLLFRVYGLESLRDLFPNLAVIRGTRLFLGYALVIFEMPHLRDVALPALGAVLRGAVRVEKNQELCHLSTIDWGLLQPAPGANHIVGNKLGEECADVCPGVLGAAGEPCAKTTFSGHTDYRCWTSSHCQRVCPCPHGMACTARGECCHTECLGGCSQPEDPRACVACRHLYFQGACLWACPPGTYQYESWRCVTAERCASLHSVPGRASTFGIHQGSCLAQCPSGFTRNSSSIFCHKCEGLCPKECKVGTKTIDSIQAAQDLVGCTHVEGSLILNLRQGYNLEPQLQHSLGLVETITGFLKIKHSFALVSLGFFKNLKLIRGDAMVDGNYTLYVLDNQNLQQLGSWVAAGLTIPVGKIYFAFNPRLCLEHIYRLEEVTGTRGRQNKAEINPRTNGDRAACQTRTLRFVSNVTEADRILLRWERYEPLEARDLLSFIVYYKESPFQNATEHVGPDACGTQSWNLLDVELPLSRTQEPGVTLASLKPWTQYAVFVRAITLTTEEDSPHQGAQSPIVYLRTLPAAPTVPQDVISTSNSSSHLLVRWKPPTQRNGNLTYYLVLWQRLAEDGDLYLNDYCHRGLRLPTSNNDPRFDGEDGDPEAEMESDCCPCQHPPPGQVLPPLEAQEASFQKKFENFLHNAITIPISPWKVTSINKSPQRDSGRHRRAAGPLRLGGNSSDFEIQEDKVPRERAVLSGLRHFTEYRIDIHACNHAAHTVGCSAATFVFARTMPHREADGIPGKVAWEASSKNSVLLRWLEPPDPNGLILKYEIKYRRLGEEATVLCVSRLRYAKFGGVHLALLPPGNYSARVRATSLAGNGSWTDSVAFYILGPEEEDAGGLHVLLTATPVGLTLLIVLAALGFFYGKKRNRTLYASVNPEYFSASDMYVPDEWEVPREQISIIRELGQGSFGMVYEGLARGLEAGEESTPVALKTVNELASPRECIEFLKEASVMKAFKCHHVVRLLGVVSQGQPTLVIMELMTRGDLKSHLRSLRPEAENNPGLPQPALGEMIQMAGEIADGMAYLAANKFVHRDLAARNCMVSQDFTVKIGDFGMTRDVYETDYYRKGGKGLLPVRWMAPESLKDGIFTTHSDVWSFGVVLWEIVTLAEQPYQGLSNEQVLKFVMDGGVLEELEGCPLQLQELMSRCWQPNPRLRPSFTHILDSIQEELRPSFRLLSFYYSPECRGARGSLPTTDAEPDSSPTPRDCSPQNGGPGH

[19] = biological target: T1, Myosin light chain kinase, smooth muscle; assay: Inhibition of smMLCK assessed as residual activity at 10 uM; in short: as §1

CN1CCN(CCC(=O)Nc2ccc3c(C#N)cnc(Nc4cccc(Br)c4)c3c2)CC1
Activity [1]: 87% | IC50 [2]: 8.7 µM | Activity [3]: 65% | Activity [4]: 77% | Activity [5]: 73% | Activity [6]: 58% | Activity [7]: 83% | Activity [8]: 90% | Activity [9]: 84% | Activity [10]: 87% | Activity [11]: 81% | Activity [12]: 94% | Activity [13]: 88% | Activity [14]: 85% | Activity [15]: 86% | Activity [16]: 83% | Activity [17]: 90% | Activity [18]: 86% | Activity [19]: 9%

CN(C)CCCC(=O)Nc1ccc2c(C#N)cnc(Nc3cccc(Br)c3)c2c1
Activity [1]: 100% | IC50 [2]: 25.1 µM | Activity [3]: 59% | Activity [4]: 64% | Activity [5]: 68% | Activity [6]: 72% | Activity [7]: 75% | Activity [8]: 80% | Activity [9]: 84% | Activity [10]: 85% | Activity [11]: 86% | Activity [12]: 86% | Activity [13]: 93% | Activity [14]: 93% | Activity [15]: 94% | Activity [16]: 95% | Activity [17]: 98% | Activity [18]: 98% | Activity [19]: 11%

CN(C)C/C=C/C(=O)Nc1ccc2c(C#N)cnc(Nc3cccc(Br)c3)c2c1
Activity [1]: 86% | IC50 [2]: 23.6 µM | Activity [3]: 73% | Activity [4]: 61% | Activity [5]: 73% | Activity [6]: 55% | Activity [7]: 79% | Activity [8]: 81% | Activity [9]: 79% | Activity [10]: 37% | Activity [11]: 95% | Activity [12]: 100% | Activity [13]: 95% | Activity [14]: 83% | Activity [15]: 82% | Activity [16]: 100% | Activity [17]: 100% | Activity [18]: 73% | Activity [19]: 33%
